How the values were obtained:
[1] = molecular target: MAP/microtubule affinity-regulating kinase 3 (Homo sapiens) (UniProt P27448); test: Percent residual activity, relative to control, of MARK3 at 1uM concentration of inhibitor in presence of 5uM ATP
Method in brief: (§1)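 It is expressed as percent of activity in control incubations without inhibitor, as the mean of duplicate determinations. The protocol follows earlier published panel methods.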

[2] = molecular target: cAMP-dependent protein kinase catalytic subunit alpha (Homo sapiens, UniProt P17612); test: Inhibitory potency towards human cAPK C alpha in the presence of 100 uM ATP and 30 uM TAMRA-kemptide
Method in brief: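 cAPK catalytic subunit (about 1 nM) incubated at 30 °C with inhibitor at various concentrations in 50 mM Hepes pH 7.5, 10 mM Mg acetate, 0.2 mg/mL BSA, 30 µM TAMRA-kemptide; reaction started with 100 µM ATP. Stopped at fixed times by 20-fold dilution in 75 mM phosphoric acid, then normal-phase TLC with fluorescence imaging (532 nm excitation). IC50 determined.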

[3] = molecular target: Serine/threonine-protein kinase Nek7 (Homo sapiens) (UniProt Q8TDX7); test: Percent residual activity, relative to control, of NEK7 at 1 uM concentration of inhibitor in presence of 20 uM ATP; method in brief: as §1
Chain of Serine/threonine-protein kinase Nek7 (Homo sapiens) (Q8TDX7 whole entry, looked up): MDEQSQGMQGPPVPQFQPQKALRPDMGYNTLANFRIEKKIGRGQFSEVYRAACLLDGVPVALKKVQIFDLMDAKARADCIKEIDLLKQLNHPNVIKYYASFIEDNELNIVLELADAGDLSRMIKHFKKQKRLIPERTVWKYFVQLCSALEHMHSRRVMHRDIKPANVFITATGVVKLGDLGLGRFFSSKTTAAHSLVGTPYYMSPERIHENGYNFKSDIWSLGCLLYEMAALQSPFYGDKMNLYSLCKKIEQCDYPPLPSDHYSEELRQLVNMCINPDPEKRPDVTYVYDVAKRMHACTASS

[4] = molecular target: Ribosomal protein S6 kinase alpha-1 (Homo sapiens) (UniProt Q15418); test: Percent residual activity, relative to control, of MAPKAP-K1a/Rsk1 at 1 uM concentration of inhibitor in presence of 50 uM ATP; method in brief: as §1
[5] = molecular target: AMP-activated protein kinase, AMPK (Homo sapiens) (UniProt P54646+O43741+P54619+Q9UGJ0+Q9Y478+Q13131+Q9UGI9); test: Percent residual activity, relative to control, of AMPK at 1 uM concentration of inhibitor in presence of 50 uM ATP; type: protein-complex assay; method in brief: as §1
[6] = molecular target: Myosin light chain kinase, smooth muscle (Homo sapiens) (UniProt Q15746); test: Percent residual activity, relative to control, of smMLCK at 1uM concentration of inhibitor in presence of 50uM ATP
Method in brief: (§2)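 Methods followed an earlier description. Activity is given as percent residual activity relative to control incubations with the inhibitor omitted. Values are means of duplicate determinations.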

[7] = molecular target: Tyrosine-protein kinase Lck (Homo sapiens) (UniProt P06239); test: Percent residual activity, relative to control, of Lck at 1uM concentration of inhibitor in presence of 50uM ATP; method in brief: as §1
[8] = molecular target: MAP kinase-activated protein kinase 3 (Homo sapiens) (UniProt Q16644); test: Percent residual activity, relative to control, of MAPKAP-K3 at 1 uM concentration of inhibitor in presence of 20 uM ATP; method in brief: as §1
Chain of MAP kinase-activated protein kinase 3 (Homo sapiens) (Q16644 whole entry, looked up): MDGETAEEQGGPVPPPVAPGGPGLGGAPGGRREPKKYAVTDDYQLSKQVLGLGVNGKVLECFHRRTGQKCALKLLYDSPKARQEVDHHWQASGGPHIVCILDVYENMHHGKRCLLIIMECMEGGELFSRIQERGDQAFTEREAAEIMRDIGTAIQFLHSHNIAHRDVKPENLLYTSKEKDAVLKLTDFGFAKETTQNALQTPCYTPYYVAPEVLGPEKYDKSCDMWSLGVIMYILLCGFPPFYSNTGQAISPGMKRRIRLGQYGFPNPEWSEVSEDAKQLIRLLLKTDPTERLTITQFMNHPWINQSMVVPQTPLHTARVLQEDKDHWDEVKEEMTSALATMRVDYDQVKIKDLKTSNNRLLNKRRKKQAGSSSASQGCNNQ

[9] = molecular target: c-Jun N-terminal kinase, JNK (Homo sapiens) (UniProt P45983+P53779+P45984); test: Percent residual activity, relative to control, of JNK/SAPK1c at 1 uM concentration of inhibitor in presence of 20 uM ATP; type: protein assay; method in brief: as §1
[10] = molecular target: RAC-alpha serine/threonine-protein kinase (Homo sapiens) (UniProt P31749); test: Percent residual activity, relative to control, of PKB alpha (no ph) at 1 uM concentration of inhibitor in presence of 5 uM ATP; method in brief: as §1
Chain of RAC-alpha serine/threonine-protein kinase (Homo sapiens) (P31749 whole entry): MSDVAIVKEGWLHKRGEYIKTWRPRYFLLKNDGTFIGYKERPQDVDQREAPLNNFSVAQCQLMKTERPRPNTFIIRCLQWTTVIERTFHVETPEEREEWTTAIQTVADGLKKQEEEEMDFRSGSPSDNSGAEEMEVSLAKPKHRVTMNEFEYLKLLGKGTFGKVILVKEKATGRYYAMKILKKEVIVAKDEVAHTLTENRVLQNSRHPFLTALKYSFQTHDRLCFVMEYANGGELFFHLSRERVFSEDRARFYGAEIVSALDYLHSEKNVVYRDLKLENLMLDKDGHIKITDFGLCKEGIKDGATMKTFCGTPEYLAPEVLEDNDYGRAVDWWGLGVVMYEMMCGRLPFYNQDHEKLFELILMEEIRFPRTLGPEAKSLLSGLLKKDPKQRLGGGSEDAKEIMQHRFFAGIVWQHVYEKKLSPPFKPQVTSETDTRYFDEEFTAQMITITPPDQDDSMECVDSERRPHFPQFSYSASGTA

[11] = molecular target: Serine/threonine-protein kinase Chk2 (Homo sapiens) (UniProt O96017); test: Percent residual activity, relative to control, of CHK2 at 1uM concentration of inhibitor in presence of 20uM ATP; method in brief: as §1
[12] = molecular target: Serine/threonine-protein kinase Chk1 (Homo sapiens) (UniProt O14757); test: Percent residual activity, relative to control, of CHK1 at 1 uM concentration of inhibitor in presence of 20 uM ATP; method in brief: as §1
[13] = molecular target: Proto-oncogene tyrosine-protein kinase Src (Homo sapiens) (UniProt P12931); test: Percent residual activity, relative to control, of Src at 1 uM concentration of inhibitor in presence of 50 uM ATP; method in brief: as §2
Chain of Proto-oncogene tyrosine-protein kinase Src (Homo sapiens) (P12931 2-536 limits assumed): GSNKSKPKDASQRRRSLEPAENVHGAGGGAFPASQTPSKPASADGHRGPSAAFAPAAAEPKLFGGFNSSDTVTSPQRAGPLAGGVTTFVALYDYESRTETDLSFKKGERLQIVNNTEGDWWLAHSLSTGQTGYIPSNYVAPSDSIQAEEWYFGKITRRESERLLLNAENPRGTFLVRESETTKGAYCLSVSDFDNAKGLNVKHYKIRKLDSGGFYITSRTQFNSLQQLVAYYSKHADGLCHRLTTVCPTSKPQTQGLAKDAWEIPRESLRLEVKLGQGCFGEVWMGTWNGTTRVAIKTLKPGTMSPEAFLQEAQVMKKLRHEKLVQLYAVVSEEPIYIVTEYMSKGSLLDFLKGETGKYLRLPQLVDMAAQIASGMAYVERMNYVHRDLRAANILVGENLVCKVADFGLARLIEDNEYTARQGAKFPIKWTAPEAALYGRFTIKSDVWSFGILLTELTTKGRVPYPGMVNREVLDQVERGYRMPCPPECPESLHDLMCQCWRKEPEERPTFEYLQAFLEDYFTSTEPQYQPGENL

[14] = molecular target: MAP kinase-activated protein kinase 5 (Homo sapiens) (UniProt Q8IW41); test: Percent residual activity, relative to control, of PRAK at 1uM concentration of inhibitor in presence of 20uM ATP; method in brief: as §1
[15] = molecular target: Serine/threonine-protein kinase Nek6 (Homo sapiens) (UniProt Q9HC98); test: Percent residual activity, relative to control, of NEK6 at 1 uM concentration of inhibitor in presence of 50 uM ATP; method in brief: as §1
Chain of Serine/threonine-protein kinase Nek6 (Homo sapiens) (Q9HC98 whole entry): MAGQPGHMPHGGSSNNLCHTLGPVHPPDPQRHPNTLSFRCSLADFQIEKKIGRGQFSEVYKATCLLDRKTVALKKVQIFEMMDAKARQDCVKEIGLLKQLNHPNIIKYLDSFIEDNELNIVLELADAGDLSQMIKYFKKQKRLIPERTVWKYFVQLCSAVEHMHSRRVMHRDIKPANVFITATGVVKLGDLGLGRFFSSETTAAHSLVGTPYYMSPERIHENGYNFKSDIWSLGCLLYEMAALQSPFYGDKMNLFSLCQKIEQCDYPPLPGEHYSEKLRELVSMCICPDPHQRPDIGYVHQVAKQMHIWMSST

Homo sapiens = organism: Homo sapiens; test: Percent residual activity, relative to control, of MAPKAP-K1b/Rsk2 at 1 uM concentration of inhibitor in presence of 50 uM ATP; method in brief: as §1
[16] = molecular target: Casein kinase I (Homo sapiens) (UniProt Q9HCP0+P78368+P48730+P49674+P48729); test: Percent residual activity, relative to control, of CK1 at 1 uM concentration of inhibitor in presence of 20 uM ATP; type: protein assay; method in brief: as §1
[17] = molecular target: Tyrosine-protein kinase CSK (Homo sapiens) (UniProt P41240); test: Percent residual activity, relative to control, of CSK at 1 uM concentration of inhibitor in presence of 20 uM ATP; method in brief: as §1
[18] = molecular target: Serine/threonine-protein kinase Sgk1 (Homo sapiens) (UniProt O00141); test: Percent residual activity, relative to control, of SGK at 1 uM concentration of inhibitor in presence of 20 uM ATP; method in brief: as §1
[19] = molecular target: Serine/threonine-protein kinase N2 (Homo sapiens) (UniProt Q16513); test: Percent residual activity, relative to control, of PRK2 at 1 uM concentration of inhibitor in presence of 5 uM ATP; method in brief: as §1
[20] = molecular target: Mitogen-activated protein kinase 12 (Homo sapiens) (UniProt P53778); test: Percent residual activity, relative to control, of SAPK3/p38 gamma at 1 uM concentration of inhibitor in presence of 5 uM ATP; method in brief: as §1
Chain of Mitogen-activated protein kinase 12 (Homo sapiens) (P53778 whole entry): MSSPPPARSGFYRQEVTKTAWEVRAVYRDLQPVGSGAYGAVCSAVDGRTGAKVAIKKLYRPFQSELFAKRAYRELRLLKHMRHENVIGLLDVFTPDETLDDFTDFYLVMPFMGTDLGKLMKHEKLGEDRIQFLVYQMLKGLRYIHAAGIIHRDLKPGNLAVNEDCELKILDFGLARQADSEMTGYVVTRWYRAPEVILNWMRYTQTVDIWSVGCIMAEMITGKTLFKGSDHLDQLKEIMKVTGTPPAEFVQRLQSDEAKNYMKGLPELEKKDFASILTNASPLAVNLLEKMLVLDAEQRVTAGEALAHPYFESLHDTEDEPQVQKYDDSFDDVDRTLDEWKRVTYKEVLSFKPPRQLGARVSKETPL

[21] = molecular target: RAC-beta serine/threonine-protein kinase (Homo sapiens) (UniProt P31751); test: Percent residual activity, relative to control, of PKB beta at 1uM concentration of inhibitor in presence of 50uM ATP; method in brief: as §1
Chain of RAC-beta serine/threonine-protein kinase (Homo sapiens) (P31751 whole entry): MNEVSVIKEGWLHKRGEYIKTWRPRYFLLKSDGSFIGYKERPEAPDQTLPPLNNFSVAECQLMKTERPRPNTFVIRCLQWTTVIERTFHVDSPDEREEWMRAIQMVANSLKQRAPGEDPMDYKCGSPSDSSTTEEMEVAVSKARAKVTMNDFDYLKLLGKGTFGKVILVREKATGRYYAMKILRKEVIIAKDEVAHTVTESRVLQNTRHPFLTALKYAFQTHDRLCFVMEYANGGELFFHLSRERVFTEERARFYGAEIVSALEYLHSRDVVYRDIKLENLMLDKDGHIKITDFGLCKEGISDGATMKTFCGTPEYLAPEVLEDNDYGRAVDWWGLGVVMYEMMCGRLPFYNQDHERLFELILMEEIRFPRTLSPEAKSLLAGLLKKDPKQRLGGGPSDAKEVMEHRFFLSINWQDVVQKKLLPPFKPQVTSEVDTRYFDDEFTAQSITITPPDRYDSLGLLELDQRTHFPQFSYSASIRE

[22] = molecular target: Serine/threonine-protein kinase 3 (Homo sapiens) (UniProt Q13188); test: Percent residual activity, relative to control, of MST2 at 1 uM concentration of inhibitor in presence of 20 uM ATP; method in brief: as §1
[23] = molecular target: Serine/threonine-protein kinase D1 (Homo sapiens) (UniProt Q15139); test: Percent residual activity, relative to control, of PKD1 at 1 uM concentration of inhibitor in presence of 50 uM ATP; method in brief: as §1
Chain of Serine/threonine-protein kinase D1 (Homo sapiens) (Q15139 whole entry): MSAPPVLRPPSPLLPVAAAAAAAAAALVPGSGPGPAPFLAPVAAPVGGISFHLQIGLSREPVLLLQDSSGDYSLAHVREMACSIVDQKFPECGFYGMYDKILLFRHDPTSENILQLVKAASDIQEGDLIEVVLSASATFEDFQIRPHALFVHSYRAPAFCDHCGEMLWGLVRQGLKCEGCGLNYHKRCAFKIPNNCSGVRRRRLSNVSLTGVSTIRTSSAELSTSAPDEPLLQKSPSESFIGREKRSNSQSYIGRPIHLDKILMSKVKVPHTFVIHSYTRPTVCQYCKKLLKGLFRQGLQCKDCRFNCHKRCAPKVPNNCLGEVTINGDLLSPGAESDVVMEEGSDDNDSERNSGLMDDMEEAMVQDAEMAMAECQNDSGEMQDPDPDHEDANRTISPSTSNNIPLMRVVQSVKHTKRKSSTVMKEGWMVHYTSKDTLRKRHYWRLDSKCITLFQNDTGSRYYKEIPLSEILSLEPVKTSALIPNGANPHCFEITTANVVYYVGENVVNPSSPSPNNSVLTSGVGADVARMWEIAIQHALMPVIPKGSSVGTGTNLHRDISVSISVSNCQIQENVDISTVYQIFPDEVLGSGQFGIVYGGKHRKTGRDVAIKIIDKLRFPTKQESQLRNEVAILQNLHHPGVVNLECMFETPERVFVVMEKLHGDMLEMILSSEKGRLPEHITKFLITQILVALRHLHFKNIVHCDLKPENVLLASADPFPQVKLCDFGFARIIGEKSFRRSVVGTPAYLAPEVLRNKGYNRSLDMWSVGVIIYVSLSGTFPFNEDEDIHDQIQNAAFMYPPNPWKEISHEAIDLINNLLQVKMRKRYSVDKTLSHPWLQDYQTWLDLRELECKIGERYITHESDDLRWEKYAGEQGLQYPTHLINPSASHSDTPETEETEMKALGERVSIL

[24] = molecular target: Dual specificity mitogen-activated protein kinase kinase 1 (Homo sapiens) (UniProt Q02750); test: Percent residual activity, relative to control, of MKK1 at 1 uM concentration of inhibitor in presence of 5 uM ATP; method in brief: as §1
Chain of Dual specificity mitogen-activated protein kinase kinase 1 (Homo sapiens) (Q02750 whole entry): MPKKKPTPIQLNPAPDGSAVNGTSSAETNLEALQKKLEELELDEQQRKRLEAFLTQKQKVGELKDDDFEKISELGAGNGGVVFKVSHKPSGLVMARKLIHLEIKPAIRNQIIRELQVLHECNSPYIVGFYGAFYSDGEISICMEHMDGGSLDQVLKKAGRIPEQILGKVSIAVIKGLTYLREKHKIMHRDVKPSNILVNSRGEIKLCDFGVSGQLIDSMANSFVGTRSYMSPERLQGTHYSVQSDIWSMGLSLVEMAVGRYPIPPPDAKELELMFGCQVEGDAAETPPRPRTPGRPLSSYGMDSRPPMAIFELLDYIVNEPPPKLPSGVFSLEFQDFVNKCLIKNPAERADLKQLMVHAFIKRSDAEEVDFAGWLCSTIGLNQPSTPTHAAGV

Chain of MAP/microtubule affinity-regulating kinase 3 (Homo sapiens) (P27448 whole entry, looked up): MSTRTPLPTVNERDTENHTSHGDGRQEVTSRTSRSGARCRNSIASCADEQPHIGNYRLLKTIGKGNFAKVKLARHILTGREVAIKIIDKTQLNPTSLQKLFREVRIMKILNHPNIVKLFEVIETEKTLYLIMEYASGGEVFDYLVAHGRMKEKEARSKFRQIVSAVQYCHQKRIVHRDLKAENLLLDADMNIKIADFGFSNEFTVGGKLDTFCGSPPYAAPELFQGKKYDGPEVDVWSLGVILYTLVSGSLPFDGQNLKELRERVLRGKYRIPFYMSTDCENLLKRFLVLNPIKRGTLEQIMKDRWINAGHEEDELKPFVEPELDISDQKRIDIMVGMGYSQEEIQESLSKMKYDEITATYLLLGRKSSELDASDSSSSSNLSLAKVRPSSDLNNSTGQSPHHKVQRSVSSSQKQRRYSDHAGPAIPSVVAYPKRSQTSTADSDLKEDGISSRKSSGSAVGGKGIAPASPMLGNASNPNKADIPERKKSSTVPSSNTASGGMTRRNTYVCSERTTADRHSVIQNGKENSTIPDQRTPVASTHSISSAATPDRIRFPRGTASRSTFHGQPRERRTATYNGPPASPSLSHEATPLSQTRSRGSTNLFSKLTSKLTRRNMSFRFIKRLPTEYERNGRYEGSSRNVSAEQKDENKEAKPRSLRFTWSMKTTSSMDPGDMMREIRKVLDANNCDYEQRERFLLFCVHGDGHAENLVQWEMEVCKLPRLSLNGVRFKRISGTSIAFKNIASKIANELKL

With N=C(N)NCCC[C@@H](NC(=O)[C@@H](CCCNC(=N)N)NC(=O)[C@@H](CCCNC(=N)N)NC(=O)[C@@H](CCCNC(=N)N)NC(=O)[C@@H](CCCNC(=N)N)NC(=O)[C@@H](CCCNC(=N)N)NC(=O)CCCCCNC(=O)[C@H]1O[C@@H](n2cnc3c(N)ncnc32)[C@H](O)[C@@H]1O)C(N)=O as the molecule, how does the Activity [1] read?
The Activity was 40%.

And the IC50 [2]?
The IC50 was 109 nM.

What about the Activity [3] of the same molecule?
The Activity was 58%.

What about the Activity [4] of the same molecule?
The Activity was 28%.

What about the Activity [5] of the same molecule?
The Activity was 48%.

And the Activity [6]?
Its Activity is 72%.

And the Activity [7]?
The Activity was 70%.

And the Activity [8]?
Its Activity is 67%.

What about the Activity [9] of the same molecule?
Its Activity is 70%.

And the Activity [10]?
The Activity was 2%.

What about the Activity [11] of the same molecule?
The Activity was 14%.

What about the Activity [12] of the same molecule?
Its Activity is 16%.

And the Activity [13]?
Its Activity is 84%.

What about the Activity [14] of the same molecule?
Its Activity is 89%.

What about the Activity [15] of the same molecule?
Its Activity is 94%.

And the Activity (Homo sapiens)?
The Activity was 12%.

And the Activity [16]?
The Activity was 106%.

And the Activity [17]?
Its Activity is 48%.

What about the Activity [18] of the same molecule?
Its Activity is 16%.

What about the Activity [19] of the same molecule?
The Activity was 2%.

And the Activity [20]?
The Activity was 111%.

And the Activity [21]?
The Activity was 3%.

What about the Activity [22] of the same molecule?
Its Activity is 77%.

And the Activity [23]?
Its Activity is 54%.

And the Activity [24]?
Its Activity is 77%.
